Data: ChEMBL document CHEMBL1152796, “Azole antimicrobial pharmacophore-based tetrazoles: synthesis and biological evaluation as potential antimicrobial and anticonvulsant agents” (Bioorg Med Chem, 2009)
≈ marks a conversion by molar mass, not a printed value. Calls of active or inactive are those of the source. The calls are words filed in the database; no cut-off is given here.

How the values were obtained:
Mus musculus [1] = test: Anticonvulsant activity in Wister albino mouse assessed as protection against subcutaneous metrazole-induced seizures at 100 mg/kg, ip administered 30 mins before metrazole challenge measured after 30 mins; format: functional; details: route intraperitoneal
Procedure, shortened: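 Wistar albino mice, either sex, 25–30 g, 3 months old, in groups of six. Compounds in DMSO were given ip at 30, 100 or 300 mg/kg; vehicle-only controls. After 30 min, metrazole 100 mg/kg in DMSO was injected sc at the posterior midline. Protection meant absence of any clonic spasm lasting ≥5 s; scored as protected/tested.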

Pseudomonas aeruginosa [2] = test: Antibacterial activity against Pseudomonas aeruginosa ATCC 27853 at 1 mg/mL after 24 hrs by agar diffusion method; format: functional; details: ATCC 27853, 24 h, read-out: Diameter of inhibition zone
Procedure, shortened: (§1)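 Agar disc diffusion: 5 mm sterile paper discs soaked in 1 mg/mL test solution in DMSO were placed on agar seeded with the organism, in triplicate, with a DMSO-only control. Bacterial plates were incubated at 37 °C for 24 h and fungal plates for 7 days. Read-out was the average inhibition-zone diameter in mm. Fungi were clinical isolates.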

Trichophyton rubrum = test: Antifungal activity against Trichophyton rubrum isolate after 72 hrs by twofold serial dilution method; format: functional, organism-based
Candida tropicalis = test: Antifungal activity against Candida tropicalis isolate after 72 hrs by twofold serial dilution method; format: functional, organism-based
Aspergillus fumigatus [3] = test: Antifungal activity against Aspergillus fumigatus isolate at 1 mg/mL after 7 days by agar diffusion method; format: functional; details: 168 h, read-out: Diameter of inhibition zone; procedure, shortened: as §1
Candida albicans [4] = test: Antifungal activity against Candida albicans isolate at 1 mg/mL after 7 days by twofold serial dilution method; format: functional; details: 168 h, read-out: Diameter of inhibition zone
Aspergillus fumigatus [5] = test: Antifungal activity against Aspergillus fumigatus isolate after 72 hrs by twofold serial dilution method; format: functional
Aspergillus niger = test: Antifungal activity against Aspergillus niger isolate after 72 hrs by twofold serial dilution method; format: functional, organism-based
Pseudomonas aeruginosa [6] = test: Antibacterial activity against Pseudomonas aeruginosa ATCC 27853 after 24 to 48 hrs by twofold serial dilution method; format: functional
Procedure, shortened: (§2)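 Broth microdilution in Müller–Hinton broth. DMSO stocks at 800 were diluted twofold from 400 down to 6.25. Wells received 10^6 CFU/mL bacterial suspension and were incubated at 36 °C for 24–48 h, with controls. MIC was read per well. Duplicate assays; run only for compounds giving inhibition zones ≥14 mm.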

Mus musculus [7] = test: Anticonvulsant activity in Wister albino mouse assessed as protection against maximal electroshock-induced seizures at 100 mg/kg, ip administered 30 mins before metrazole challenge measured after 30 mins; format: functional; details: route intraperitoneal
Staphylococcus aureus [8] = test: Antibacterial activity against Staphylococcus aureus ATCC 6538 after 24 to 48 hrs by twofold serial dilution method; format: functional; procedure, shortened: as §2
Bacillus subtilis [9] = test: Antibacterial activity against Bacillus subtilis NRRL B-14819 after 24 to 48 hrs by twofold serial dilution method; format: functional; procedure, shortened: as §2
Klebsiella pneumoniae [10] = test: Antibacterial activity against Klebsiella pneumoniae isolate after 24 to 48 hrs by twofold serial dilution method; format: functional; procedure, shortened: as §2
Micrococcus luteus [11] = test: Antibacterial activity against Micrococcus luteus ATCC 21881 after 24 to 48 hrs by twofold serial dilution method; format: functional; procedure, shortened: as §2
Klebsiella pneumoniae [12] = test: Antibacterial activity against Klebsiella pneumoniae isolate at 1 mg/mL after 24 hrs by agar diffusion method; format: functional; details: read-out: Diameter of inhibition zone; procedure, shortened: as §1
Candida albicans [13] = test: Antifungal activity against Candida albicans isolate after 72 hrs by twofold serial dilution method; format: functional
Bacillus subtilis [14] = test: Antibacterial activity against Bacillus subtilis NRRL B-14819 at 1 mg/mL after 24 hrs by agar diffusion method; format: functional; details: read-out: Diameter of inhibition zone; procedure, shortened: as §1
Pichia kudriavzevii = test: Antifungal activity against Candida krusei isolate after 72 hrs by twofold serial dilution method; format: functional, organism-based
Escherichia coli [15] = test: Antibacterial activity against Escherichia coli ATCC 25922 at 1 mg/mL after 24 hrs by agar diffusion method; format: functional; details: ATCC 25922, 24 h, read-out: Diameter of inhibition zone; procedure, shortened: as §1
Staphylococcus aureus [16] = test: Antibacterial activity against Staphylococcus aureus ATCC 6538 at 1 mg/mL after 24 hrs by agar diffusion method; format: functional; details: ATCC 6538, 24 h, read-out: Diameter of inhibition zone; procedure, shortened: as §1
Micrococcus luteus [17] = test: Antibacterial activity against Micrococcus luteus ATCC 21881 at 1 mg/mL after 24 hrs by agar diffusion method; format: functional; details: ATCC 21881, 24 h, read-out: Diameter of inhibition zone; procedure, shortened: as §1
Escherichia coli [18] = test: Antibacterial activity against Escherichia coli ATCC 25922 after 24 to 48 hrs by twofold serial dilution method; format: functional; procedure, shortened: as §2

Row | SMILES | zone of inhibition at 1000 µg/mL (Pseudomonas aeruginosa [2]) [mm] | Activity (Trichophyton rubrum) | Activity (Candida tropicalis) | zone of inhibition at 1000 µg/mL (Aspergillus fumigatus [3]) [mm] | zone of inhibition at 1000 µg/mL (Candida albicans [4]) [mm] | MIC (Aspergillus fumigatus [5]) [µg/mL] | Activity (Aspergillus niger) | MIC (Pseudomonas aeruginosa [6]) [µg/mL] | MIC (Staphylococcus aureus [8]) [µg/mL] | MIC (Bacillus subtilis [9]) [µg/mL] | MIC (Klebsiella pneumoniae [10]) [µg/mL] | MIC (Micrococcus luteus [11]) [µg/mL] | zone of inhibition at 1000 µg/mL (Klebsiella pneumoniae [12]) [mm] | MIC (Candida albicans [13]) [µg/mL] | zone of inhibition at 1000 µg/mL (Bacillus subtilis [14]) [mm] | Activity (Pichia kudriavzevii) | zone of inhibition at 1000 µg/mL (Escherichia coli [15]) [mm] | zone of inhibition at 1000 µg/mL (Staphylococcus aureus [16]) [mm] | zone of inhibition at 1000 µg/mL (Micrococcus luteus [17]) [mm] | MIC (Escherichia coli [18]) [µg/mL] | other results
1 | Sc1nnc(COC(Cn2nnnc2Cc2ccccc2)c2ccc(Cl)cc2)n1-c1ccccc1 (stereo not drawn) | ≥ 14 | inactive | inactive | ≥ 14 | ≥ 14 | ≥ 200 | inactive | ≥ 200 | 50 (≈ 99.2 µM) | 100 (≈ 198 µM) | ≥ 200 | ≥ 200 | ≥ 14 | 50 (≈ 99.2 µM) | ≥ 14 | inactive | ≥ 14 | ≥ 14 | ≥ 14 | 100 (≈ 198 µM) | Activity (Mus musculus [1]): 0%; Activity (Mus musculus [7]): 33%
2 | Sc1nnc(COC(Cn2nnnc2Cc2ccccc2)c2ccc(Cl)cc2)n1-c1ccc(Cl)cc1 (stereo not drawn) | ≥ 14 | inactive | inactive | ≥ 14 | ≥ 14 | ≥ 200 | inactive | ≥ 200 | 25 (≈ 46.4 µM) | 50 (≈ 92.9 µM) | ≥ 200 | 100 (≈ 186 µM) | ≥ 14 | 25 (≈ 46.4 µM) | ≥ 14 | inactive | ≥ 14 | ≥ 14 | ≥ 14 | 50 (≈ 92.9 µM) | 
3 | Sc1nnc(COC(Cn2nnc(-c3ccccc3)n2)c2ccc(Cl)cc2)n1-c1ccccc1 (stereo not drawn) | ≥ 14 | inactive | inactive | ≥ 14 | ≥ 14 |  | inactive | 100 (≈ 204 µM) | 12.5 (≈ 25.5 µM) | 50 (≈ 102 µM) | 50 (≈ 102 µM) | 50 (≈ 102 µM) | ≥ 14 |  | ≥ 14 | inactive | ≥ 14 | ≥ 14 | ≥ 14 | 50 (≈ 102 µM) | Activity (Mus musculus [1]): 33%; Activity (Mus musculus [7]): 33%
4 | Clc1ccc(C2Cn3nnnc3Cc3ccccc32)cc1 (stereo not drawn) | ≥ 14 | inactive | inactive | ≥ 14 | ≥ 14 | 25 (≈ 84.2 µM) | inactive | ≥ 200 | 50 (≈ 168 µM) | ≥ 200 | ≥ 200 | ≥ 200 | ≥ 14 | ≥ 200 | ≥ 14 | inactive | ≥ 14 | ≥ 14 | ≥ 14 | 50 (≈ 168 µM) | Activity (Mus musculus [1]): 0%; Activity (Mus musculus [7]): 33%
5 | Clc1ccc(COC(Cn2ccnc2)c2ccc(Cl)cc2Cl)c(Cl)c1 (stereo not drawn) [MICONAZOLE] |  |  |  |  |  | 3.12 (≈ 7.5 µM) |  |  |  |  |  |  |  | 3.12 (≈ 7.5 µM) |  |  |  |  |  |  | 
6 | Cc1cc(C)n(C(=O)COC(Cn2nnnc2Cc2ccccc2)c2ccc(Cl)cc2)n1 (stereo not drawn) | ≥ 14 | inactive | inactive | ≥ 14 | ≥ 14 | ≥ 200 | inactive | ≥ 200 | 25 (≈ 55.4 µM) | 50 (≈ 111 µM) | ≥ 200 | 50 (≈ 111 µM) | ≥ 14 | 100 (≈ 222 µM) | ≥ 14 | inactive | ≥ 14 | ≥ 14 | ≥ 14 | 100 (≈ 222 µM) | Activity (Mus musculus [1]): 0%; Activity (Mus musculus [7]): 0%
7 | Clc1ccc(C(Cn2nnnc2Cc2ccccc2)OCc2nnc(Nc3ccccc3)o2)cc1 (stereo not drawn) | ≥ 14 | inactive | inactive | ≥ 14 | ≥ 14 | ≥ 200 | inactive | ≥ 200 | 25 (≈ 51.2 µM) | 50 (≈ 102 µM) | ≥ 200 | ≥ 200 | ≥ 14 | 25 (≈ 51.2 µM) | ≥ 14 | inactive | ≥ 14 | ≥ 14 | ≥ 14 | 50 (≈ 102 µM) | 
